MrgX1 PAM: positive allosteric modulators of MrgX1, primary screen, HEK293 cells, Fluo-4 calcium flux. Mas-related G-protein coupled receptor member X1 (Homo sapiens), Q96LB2. FDSS; active compounds read high. B-score at 10 µM. 310,000 compounds, 0.63% hits. AID 588675, 2011;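 active = plate-corrected calcium response at least 3 library SD above typical, normal starting fluorescence, not activating the receptor alone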;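 also: compound read alongside a low EC10 to EC30 dose of BAM8-22 agonist; peak minus trough fluorescence over baseline measured at the second addition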
Target sequence (Q96LB2 whole entry, looked up): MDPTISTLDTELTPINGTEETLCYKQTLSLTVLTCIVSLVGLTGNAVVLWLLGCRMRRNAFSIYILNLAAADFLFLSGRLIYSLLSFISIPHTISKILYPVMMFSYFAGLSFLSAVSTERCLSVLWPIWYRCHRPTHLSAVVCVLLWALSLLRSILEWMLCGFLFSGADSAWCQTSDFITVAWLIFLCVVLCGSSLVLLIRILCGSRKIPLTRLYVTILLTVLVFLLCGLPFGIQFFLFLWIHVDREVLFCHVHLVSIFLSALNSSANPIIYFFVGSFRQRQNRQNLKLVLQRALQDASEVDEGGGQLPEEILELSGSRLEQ
RGS4 block: RGS4 inhibitors, primary screen, cell-based, HEK293 M3R inducible RGS4, calcium flux; 310,000 compounds, 0.45% hits; AID 463165, 2010; Fluo-4 calcium flux; active compounds read high; triggered by carbachol at its EC20; B-score at 10 µM; Regulator of G-protein signaling 4 (Homo sapiens), P49798;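 active = B-score, a plate-corrected calcium signal, over three deviations above library mean, with baseline fluorescence within five deviations of library mean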;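 also: RGS4 expression induced by doxycycline in cells with stable M3 receptor; B-score is computed from the integrated fluorescence ratio over baseline after carbachol; higher B-score means a larger calcium signal and so more RGS4 inhibition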
Target sequence (P49798 whole entry, looked up): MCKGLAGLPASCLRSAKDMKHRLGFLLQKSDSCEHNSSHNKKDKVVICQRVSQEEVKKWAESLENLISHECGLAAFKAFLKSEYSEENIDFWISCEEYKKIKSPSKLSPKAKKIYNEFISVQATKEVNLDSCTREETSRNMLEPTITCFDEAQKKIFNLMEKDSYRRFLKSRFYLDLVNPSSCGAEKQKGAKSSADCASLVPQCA
RGS4 act: RGS4 potentiators or activators, primary screen, cell-based, HEK293 M3R inducible RGS4, calcium flux. carbachol calcium flux Fluo4; active compounds read low. B-score at 10 µM. 310,000 compounds, 0.92% hits. AID 463111, 2010;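 active = B-score of the integrated calcium signal more than 4 SD below the library mean, with starting fluorescence not abnormally high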;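 also: negative B-score means reduced calcium response which marks RGS4 activation or potentiation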
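Assay system: HEK293 FlpIn-TREx cells, stable M3R, doxycycline-inducible RGS4 / Probe or stimulus: carbachol, ECmax concentration / Times: overnight RGS4 induction, 30 min dye load 37 °C, 20 min compound RT / Signal: kinetic calcium fluorescence imaging with Fluo4-AM dye, 2 µM / Measure: Agonist-evoked peak-minus-minimum fluorescence over baseline, integrated ratio, B score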
MrgX1 agonist: agonists of human MrgX1 receptor, primary screen, HEK293 cells, Fluo-4 calcium flux | Fluo-4 calcium fluorescence, agonist mode; active compounds read high | Mas-related G-protein coupled receptor member X1 (Homo sapiens), Q96LB2 | AID 588627, 2011 | 310,000 compounds, 0.44% hits | B-score at 10 µM;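 active = calcium response B-score plate-corrected fluorescence ratio at least 3 library SD, with starting fluorescence B-score inside 5 SD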
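Material: HEK293 cells stably expressing human MrgX1 receptor | Quantity: 15,000 cells per well | Times: Cells plated overnight, dye loaded 0.5 h 37 °C, 0.5 h room temperature | Measured by: Kinetic Fluo-4 NW fluorescence of intracellular calcium | Control set: Positive and negative controls per plate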
KCC2 mod: KCC2 cotransporter modulators, thallium flux, primary screen, cell-based, HEK293 KCC2, FluoZin-2 fluorescence, MLSMR. B-score of Tl+ flux slope (higher = more flux/activation; lower = inhibition) at 10 µM. 190,000 compounds, 2.2% hits. Solute carrier family 12 member 5 (Homo sapiens), Q9H2X9. KCC2 cells, thallium flux FluoZin-2 fluorescence;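 active = thallium flux slope and its plate-corrected score both differing from the plate sample mean at a set confidence after two filtering rounds, in either direction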;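 also: slope of fluorescence scaled to starting intensity during 10 to 20 s after thallium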
MrgX1 antagonist: antagonists of human MrgX1 receptor, primary screen, HEK293 cells, Fluo-4 calcium flux | Mas-related G-protein coupled receptor member X1 (Homo sapiens), Q96LB2 | BAM8-22 antagonism; active compounds read low | B-score at 10 µM | 310,000 compounds, 1.3% hits;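 active = calcium-response B-score plate-corrected more than 3 library SD below zero, starting fluorescence within 5 deviations, no agonist response on first addition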;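 also: peak minus trough fluorescence over baseline after final BAM8-22 challenge near maximal dose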
KCC2 secondary: KCC2 modulators in sodium-free buffer, confirmation, cell-based, HEK293 KCC2, thallium flux, secondary assay; normalised thallium flux (F/F0 slope) at 10 µM; FluoZin2 fluorescence; active compounds read high; shares compounds with KCC2 mod; 3,700 compounds, 15% hits;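 active = thallium flux slope above the same plate's solvent-only control mean plus 3 SD; inconclusive = the two replicate wells disagree; inactive = no significant difference from solvent-only control wells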
KCC2 bumet counter: thallium flux persisting under bumetanide in KCC2 cells, confirmation, counter-screen for KCC2 modulator project, cell-based, HEK293 KCC2, FluoZin2, secondary assay 3. HEK293-KCC2 + bumetanide/ouabain; active compounds read high. shares compounds with KCC2 mod. normalized thallium flux at 10 µM. 3,700 compounds, 49% hits;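 active = thallium entry rate above the same plate's blocked-transporter control wells by more than 3 SD; inconclusive = the two repeat wells disagree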;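 also: raw slope of fluorescence over initial fluorescence between 10 and 20 s after thallium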
KCC2 secondary2: KCC2 modulators without ouabain present, confirmation, cell-based, HEK293 KCC2, thallium flux, FluoZin2, secondary assay 2. 3,700 compounds, 23% hits. thallium flux FluoZin2 fluorescence; actives lie on both sides; F/F0 rise rate, 10–20 s post-thallium. normalized thallium flux at 10 µM. shares compounds with KCC2 mod. AID 1715, 2009;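 active = thallium flux slope more than 3 SD above or below the plate's solvent-only control mean, mostly below; inconclusive = the two repeat wells disagreed; inactive = no significant shift from solvent-only controls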;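 also: raw slope with 0.1% DMSO as baseline and bumetanide as block control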
HEK293 Tl flux: thallium flux modulation in parental HEK cells, confirmation, counter-screen for KCC2 modulator project, cell-based, counterscreen 1; HEK293 parental cells, thallium flux FluoZin2, ouabain; baseline-ratio fluorescence slope, 10–20 s after thallium; thallium flux rate (normalised fluorescence) at 10 µM; 3,700 compounds, 46% hits; shares compounds with KCC2 mod;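 active = thallium flux rate significantly above the same plate's solvent-only control wells, beyond their mean plus 3 SD; inconclusive = the two replicate wells gave conflicting results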
KCC2 retest ouab: KCC2 inhibitors and activators, ouabain retest, confirmation, HEK-KCC2 cells. shares compounds with KCC2 mod. HEK293-KCC2, thallium flux FluoZin2 fluorescence; bidirectional: low = inhibitor, high = activator. raw Tl+ flux slope (below DMSO = inhibition, above = activation) at 10 µM. 3,700 compounds, 48% hits. AID 1717, 2009;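 active = thallium flux slope beyond 3 SD from same-plate DMSO control mean in most replicates, usually higher, sometimes lower; inconclusive = repeat tests gave conflicting results; inactive = no significant difference from controls in most replicates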;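 also: slope of initial-normalized fluorescence between seconds 10 and 20 after thallium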
HEK counter2: native HEK Tl+ uptake effects, second counter-screen – HEK cells, counterscreen 2, counter-screen for KCC2 modulator project, confirmation; shares compounds with KCC2 mod; HEK293 parental, thallium flux FluoZin-2 fluorescence slope; thallium flux slope at 10 µM; 3,700 compounds, 33% hits;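 active = thallium flux slope above the same plate's solvent-control mean plus 3 SD in both duplicate wells; inconclusive = duplicate wells that disagreed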;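 also: run without ouabain in cells lacking the KCC2 cotransporter; slope of fluorescence scaled to its starting value between 10 and 20 s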
An asterisk follows results filed as active; i = inactive; ? = inconclusive; · = no result given. Sampled rows, rich in hits. Any-hit rate of the full collection: about 4.7%.

SMILES | MrgX1 PAM | RGS4 block | RGS4 act | MrgX1 agonist | KCC2 mod | MrgX1 antagonist | KCC2 secondary | KCC2 bumet counter | KCC2 secondary2 | HEK293 Tl flux | KCC2 retest ouab | HEK counter2
COc1ccccc1N(C)S(=O)(=O)c1ccc(C(=O)N2CCCC(C(F)(F)F)C2)cc1 (configuration not stated) | i | i | i | i | · | i | · | · | · | · | · | ·
Cn1c(=S)[nH]c2c(c1=O)C(C)(C)Cc1ccccc1-2 | i | i | i | i | 83* | i | 0.066* | 0.12* | 0.084* | 0.096* | 0.094* | 0.091*
Cc1nn(-c2ccc(F)cc2)c(Cl)c1/C=C(\CCC(=O)O)c1nc2ccccc2s1 | i | i | i | i | -9.4* | i | ? | ? | 0.018* | 0.0059* | 0.0093* | ?
Cc1ccc(C(=O)N/C(=C\c2cccnc2)c2nc3ccccc3[nH]2)cc1 | i | i | i | i | 0.42 | i | · | · | · | · | · | ·
COc1ccc(Nc2cc(C)nc3ccccc23)cc1 | i | i | i | i | 1.3 | i | 0.0098 | 0.008* | 0.03 | 0.0073 | 0.021 | 0.011
Cc1ccc(SC[C@H](CC(C)C)N2CCN(CCc3ccccc3)CCC2=O)cc1 | · | i | i | · | -4.4* | · | 0.0079 | 0.0053 | 0.032 | 0.0071 | 0.017* | 0.0097
Fc1ccc(N2CCN(C(=S)NCC3CCCO3)CC2)cc1 (configuration not stated) | i | i | i | i | -2.6* | i | 0.0067 | 0.0059 | 0.028 | 0.0063 | ? | 0.0094
O=C(OCc1nnc(-c2ccccc2)o1)c1cn(-c2ccccc2)nc1-c1ccccc1 | i | i | i | i | · | i | · | · | · | · | · | ·
Cc1cccc(NC(=O)NCCN2CCN(c3ccccc3)CC2)c1C | i | i | i | i | · | i | · | · | · | · | · | ·
CCSc1oc(-c2ccco2)nc1S(=O)(=O)c1ccccc1 | i | i | i | i | 6.5* | i | 0.0097 | 0.0049 | 0.034 | 0.0041 | 0.02 | 0.012
O=c1c(Cl)c(O)c2cccc3c4ccccc4n1c23 | i | i | i | i | -1.8 | i | · | · | · | · | · | ·
COCCNc1oc(-c2ccccc2Cl)nc1C#N | i | i | i | i | -3.8* | i | 0.0078 | 0.0055 | 0.03 | 0.0068 | 0.02 | 0.0089
COc1ccc(S(=O)(=O)N(CC(C)C)C2CCS(=O)(=O)C2)cc1OC (configuration not stated) | i | i | i | i | · | i | · | · | · | · | · | ·
O=C(NC1CCCCC1)C1CCN(S(=O)(=O)c2cccc3nonc23)CC1 | i | i | i | i | · | i | · | · | · | · | · | ·
Fc1ccc(NC(=S)Nc2cccc3cnccc23)cc1 | i | i | i | i | 0.63 | i | · | · | · | · | · | ·
Cc1cnc(NC(=O)CSc2nc3ccccc3s2)s1 | i | i | i | i | -1.2 | i | · | · | · | · | · | ·
Cc1cccc[n+]1CC(=O)/C=C1\N(C)c2ccccc2C1(C)C | i | i | i | i | -0.15 | i | · | · | · | · | · | ·
CCN(CC)c1ccc(NC(=S)NC(=O)c2ccco2)cc1 | i | i | i | i | 69* | i | 0.043* | 0.17* | ? | ? | 0.12* | ?
C/C=C/Cn1c(SCCCc2ccccc2)nc2c1c(=O)[nH]c(=O)n2C | i | i | i | i | -5.1* | i | 0.0067 | 0.0039 | ? | 0.0054* | ? | 0.0086*
Cc1cc(Nc2ccccc2)nc2cc(O)ccc12 | i | i | i | i | -1.6 | i | · | · | · | · | · | ·
Cc1cc2c3c([nH]c2cc1S(=O)(=O)NCc1ccc(CN2CCCCCC2)o1)CC(C)(C)CC3=O | i | i | i | i | · | i | · | · | · | · | · | ·
COc1ccccc1C(=O)N1CCN(CCNC(=O)C(=O)Nc2ccc(Br)c(C)c2)CC1 | i | i | i | i | · | i | · | · | · | · | · | ·
CCC(=O)NC(=S)NNC(=O)COc1ccc(Br)cc1 | i | i | i | i | 7.6* | i | 0.0072 | 0.019* | 0.031 | 0.018* | ? | 0.015*
Cc1c(Cc2ccccc2)c(=O)oc2cc(OCc3ccc(C(=O)O)cc3)ccc12 | i | i | i | i | -4.2* | i | 0.0081 | 0.0056 | 0.035 | 0.0063* | ? | 0.011
O=C(O)/C(=C\c1ccc(-c2ccc(F)cc2)o1)c1ccccc1 | · | · | · | · | -7* | · | 0.0073 | 0.008* | 0.031 | 0.0074 | 0.016* | 0.01
CCc1cccc(N(C(=O)c2csnn2)C(C(=O)NC2CCCCC2)c2cccnc2)c1 (configuration not stated) | i | i | i | i | · | i | · | · | · | · | · | ·
